The values that follow come from ChEMBL document CHEMBL1155323, “Synthesis, characterization and antibacterial activity of 2-[1-(5-chloro-2-methoxy-phenyl)-5-methyl-1H-pyrazol-4-yl]-5-(substituted-phenyl)-[1,3,4]oxadiazoles” (Eur J Med Chem, 2009).

Converted amounts (≈) assume the structure as drawn.

A short description of series [1]: Octanol-water partition coefficient, log P by shake flask method. The format is physicochemical.
In series [2] the test system is Klebsiella pneumoniae. Kind of series: Antibacterial activity against Klebsiella pneumoniae ATCC 11298 at 100 ug/ml after 24 hrs by agar cup plate method. The format is functional. As to conditions: ATCC 11298, 24 h, read-out: IZ. The procedure, abridged:
(§1)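 Agar well (bore) diffusion on inoculated nutrient agar with recultured organisms. Test samples prepared in 20% water in DMSO at 100 µg/mL and placed in bores. Plates incubated at 37 °C for 24 h, then the inhibition zone around each bore measured. Controls: inoculum only, and DMSO only.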

The subject of series [3] is Bacillus subtilis. Kind of series: Antibacterial activity against Bacillus subtilis ATCC 6633 at 100 ug/ml after 24 hrs by agar cup plate method. Conditions: ATCC 6633, 24 h, read-out: IZ. In kind it is functional. The method, boiled down:
as §1

Series [4] relates to Escherichia coli. Kind of series: Antibacterial activity against Escherichia coli ATCC 8739 at 100 ug/ml after 24 hrs by agar cup plate method. As to conditions: ATCC 8739, 24 h, read-out: IZ. In kind it is functional. The method, boiled down: as §1
For series [5], the system named is Staphylococcus aureus. Kind of series: Antibacterial activity against Staphylococcus aureus ATCC 6538P at 100 ug/ml after 24 hrs by agar cup plate method. The format is functional. As to conditions: read-out: IZ. The method, boiled down: as §1
Series [6] relates to Klebsiella pneumoniae. Description: Antibacterial activity against Klebsiella pneumoniae ATCC 11298 after 24 hrs by microtitration method. In kind it is functional. As to conditions: ATCC 11298, 24 h. The procedure, abridged: (§2)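 Strains grown in Luria broth (1% tryptone, 0.5% yeast extract, 0.5% NaCl), pH 7.2, at 37 °C for 24 h. Mid-log cells read at 540 nm and diluted to OD 0.004 (5×10^5 CFU/mL), then dispensed into microplate wells. Graded concentrations (0.2–500 µg/mL) in 20% water in DMSO added; incubated 37 °C, 24 h.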

Series [7] has as its system Staphylococcus aureus. Kind of series: Antibacterial activity against Staphylococcus aureus ATCC 6538P after 24 hrs by microtitration method. In kind it is functional. The method, boiled down: as §2
In series [8] the test system is Escherichia coli. Description: Antibacterial activity against Escherichia coli ATCC 8739 after 24 hrs by microtitration method. The format is functional. Conditions: ATCC 8739, 24 h. The procedure, abridged: as §2
For series [9], the system named is Bacillus subtilis. Kind of series: Antibacterial activity against Bacillus subtilis ATCC 6633 after 24 hrs by microtitration method. In kind it is functional. As to conditions: ATCC 6633, 24 h. The method, boiled down: as §2

By logP is commonly meant a log measure of how a compound divides between an organic and an aqueous phase. As usually defined, the MIC is the least concentration at which growth counts as inhibited. A high value points to weaker potency. `COc1ccc(Cl)cc1-n1ncc(-c2nnc(-c3ccc(Br)c(C)c3)o2)c1C`: the logP in [1] was determined as 5.2. The zone of inhibition at 100 µg/mL with Klebsiella pneumoniae [2] was determined as 14 mm; in the series on Bacillus subtilis [3] it was 15 mm; with Escherichia coli [4] it was 17 mm; with Staphylococcus aureus [5], 15 mm. The MIC against Klebsiella pneumoniae [6] worked out at 40 µg/mL (≈ 87 µM); in the series with Staphylococcus aureus [7], 39.8 µg/mL (≈ 86.6 µM); against Escherichia coli [8] it was 30.8 µg/mL (≈ 67 µM); in the series on Bacillus subtilis [9], 39.8 µg/mL (≈ 86.6 µM).
For the compound `COc1ccc(Cl)cc1-n1ncc(-c2nnc(-c3ccccc3)o2)c1C`, the logP in [1] is 4.32. In addition, the zone of inhibition at 100 µg/mL with Klebsiella pneumoniae [2] was 14 mm; in the series on Bacillus subtilis [3] it was 20 mm; in the series on Escherichia coli [4], 14 mm; with Staphylococcus aureus [5], 15 mm. The MIC with Klebsiella pneumoniae [6] worked out at 40.6 µg/mL (≈ 111 µM); against Staphylococcus aureus [7] it was 39.8 µg/mL (≈ 109 µM); with Escherichia coli [8] it was 40.6 µg/mL (≈ 111 µM); in the series with Bacillus subtilis [9], 29.8 µg/mL (≈ 81.2 µM).
With `COc1ccc(Cl)cc1-n1ncc(-c2nnc(-c3ccc(C)c(Br)c3)o2)c1C`, the logP in [1] amounted to 5.19. In addition, the zone of inhibition at 100 µg/mL amounted to 15 mm in the series with Klebsiella pneumoniae [2], 15 mm with Bacillus subtilis [3], 14 mm in the series with Escherichia coli [4] and 20 mm with Staphylococcus aureus [5]. For the same compound, the MIC turned out to be 39 µg/mL (≈ 84.8 µM) against Klebsiella pneumoniae [6], 29.8 µg/mL (≈ 64.8 µM) in the series on Staphylococcus aureus [7], 40.6 µg/mL (≈ 88.3 µM) against Escherichia coli [8] and 39.6 µg/mL (≈ 86.1 µM) against Bacillus subtilis [9].
`COc1ccc(Cl)cc1-n1ncc(-c2nnc(-c3ccc(Cl)cc3)o2)c1C`: the logP in series [1] was found to be 4.51. In addition, the zone of inhibition at 100 µg/mL in the series on Klebsiella pneumoniae [2] was 13 mm; in the series on Bacillus subtilis [3] it was 15 mm; with Escherichia coli [4] it was 14 mm; in the series on Staphylococcus aureus [5], 18 mm. For the same compound, the MIC is 41 µg/mL (≈ 102 µM) against Klebsiella pneumoniae [6], 30.6 µg/mL (≈ 76.3 µM) against Staphylococcus aureus [7], 40 µg/mL (≈ 99.7 µM) in the series with Escherichia coli [8] and 39.6 µg/mL (≈ 98.7 µM) in the series with Bacillus subtilis [9].
With `CC1(C)S[C@@H]2[C@H](NC(=O)[C@H](N)c3ccccc3)C(=O)N2[C@H]1C(=O)O` [AMPICILLIN], the zone of inhibition at 100 µg/mL with Klebsiella pneumoniae [2] is 30 mm; with Bacillus subtilis [3], 32 mm; with Escherichia coli [4] it was 30 mm; with Staphylococcus aureus [5] it was 31 mm. Also, the MIC in the series with Klebsiella pneumoniae [6] turned out to be 4 µg/mL (≈ 11.4 µM); in the series with Staphylococcus aureus [7] it was 3.36 µg/mL (≈ 9.62 µM); with Escherichia coli [8] it was 3.88 µg/mL (≈ 11.1 µM); in the series on Bacillus subtilis [9], 3.28 µg/mL (≈ 9.39 µM).
Turning to `COc1ccc(Cl)cc1-n1ncc(-c2nnc(-c3ccc(Cl)c(Cl)c3)o2)c1C`, in series [1], the logP was found to be 5.57. Further, the zone of inhibition at 100 µg/mL with Klebsiella pneumoniae [2] was found to be 15 mm; in the series with Bacillus subtilis [3], 19 mm; in the series on Escherichia coli [4] it was 27 mm; in the series with Staphylococcus aureus [5] it was 20 mm. Also, the MIC with Klebsiella pneumoniae [6] came to 39.6 µg/mL (≈ 90.9 µM); against Staphylococcus aureus [7], 29.8 µg/mL (≈ 68.4 µM); against Escherichia coli [8], 21.5 µg/mL (≈ 49.3 µM); against Bacillus subtilis [9] it was 30 µg/mL (≈ 68.9 µM).
Turning to `COc1ccc(Cl)cc1-n1ncc(-c2nnc(-c3ccc(C)c([N+](=O)[O-])c3)o2)c1C`, in [1], the logP came to 6.42. Also, the zone of inhibition at 100 µg/mL turned out to be 12 mm in the series with Klebsiella pneumoniae [2], 15 mm in the series on Bacillus subtilis [3], 17 mm in the series with Escherichia coli [4] and 14 mm with Staphylococcus aureus [5]. In addition, the MIC against Klebsiella pneumoniae [6] worked out at 42 µg/mL (≈ 98.6 µM); against Staphylococcus aureus [7] it was 40.6 µg/mL (≈ 95.3 µM); in the series on Escherichia coli [8], 30.8 µg/mL (≈ 72.3 µM); against Bacillus subtilis [9] it was 39.6 µg/mL (≈ 93 µM).
As for `COc1ccc(Cl)cc1-n1ncc(-c2nnc(-c3cc(Cl)cc(Cl)c3)o2)c1C`, in [1], the logP is 5.61. For the same compound, the zone of inhibition at 100 µg/mL amounted to 21 mm in the series on Klebsiella pneumoniae [2], 15 mm in the series with Bacillus subtilis [3], 25 mm with Escherichia coli [4] and 13 mm in the series on Staphylococcus aureus [5]. For the same compound, the MIC against Klebsiella pneumoniae [6] worked out at 29.6 µg/mL (≈ 67.9 µM); against Staphylococcus aureus [7] it was 41 µg/mL (≈ 94.1 µM); in the series on Escherichia coli [8], 22.4 µg/mL (≈ 51.4 µM); in the series on Bacillus subtilis [9], 31.8 µg/mL (≈ 73 µM).
In the case of `COc1ccc(Cl)cc1-n1ncc(-c2nnc(-c3ccc(F)cc3)o2)c1C`, the logP in [1] amounted to 4.26. In addition, the zone of inhibition at 100 µg/mL was found to be 19 mm with Klebsiella pneumoniae [2], 25 mm in the series with Bacillus subtilis [3], 21 mm in the series on Escherichia coli [4] and 20 mm in the series on Staphylococcus aureus [5]. Further, the MIC against Klebsiella pneumoniae [6] turned out to be 30 µg/mL (≈ 78 µM); against Staphylococcus aureus [7], 29.8 µg/mL (≈ 77.4 µM); against Escherichia coli [8], 29.6 µg/mL (≈ 76.9 µM); with Bacillus subtilis [9], 22.4 µg/mL (≈ 58.2 µM).
In the case of `COc1ccc(Cl)cc1-n1ncc(-c2nnc(-c3cccc(F)c3)o2)c1C`, the logP in series [1] worked out at 4.28. In addition, the zone of inhibition at 100 µg/mL was 20 mm in the series on Klebsiella pneumoniae [2], 19 mm with Bacillus subtilis [3], 18 mm in the series on Escherichia coli [4] and 27 mm with Staphylococcus aureus [5]. The MIC with Klebsiella pneumoniae [6] was 29.8 µg/mL (≈ 77.4 µM); against Staphylococcus aureus [7] it was 21.5 µg/mL (≈ 55.9 µM); against Escherichia coli [8], 30.6 µg/mL (≈ 79.5 µM); in the series with Bacillus subtilis [9], 30 µg/mL (≈ 78 µM).
As to `COc1ccc(Cl)cc1-n1ncc(-c2nnc(-c3ccc(Br)cc3)o2)c1C`, the logP in series [1] amounted to 4.88. The zone of inhibition at 100 µg/mL in the series on Klebsiella pneumoniae [2] was found to be 13 mm; in the series on Bacillus subtilis [3], 14 mm; in the series on Escherichia coli [4], 15 mm; with Staphylococcus aureus [5], 19 mm. Besides, the MIC is 41.6 µg/mL (≈ 93.3 µM) against Klebsiella pneumoniae [6], 30 µg/mL (≈ 67.3 µM) in the series with Staphylococcus aureus [7], 39.8 µg/mL (≈ 89.3 µM) against Escherichia coli [8] and 40.6 µg/mL (≈ 91.1 µM) in the series with Bacillus subtilis [9].
